# Assay results taken from ChEMBL document CHEMBL1151799, “Trace amine-associated receptor 1 (TAAR1) is activated by amiodarone metabolites” (Bioorg Med Chem Lett, 2008).
# Calls of active or inactive are those of the source. The calls are words filed in the database; no cut-off is given here.
# Biological target: Trace amine-associated receptor 1 (Rattus norvegicus) (UniProt Q923Y9)
# Experiment: Agonist activity at rat TAAR1 expressed in HEK293 cells assessed as intracellular cAMP level at <=10 uM after 1 hr
# Format: functional, cell-based
# Method in brief: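 HEK293 cells stably transfected with rTAAR1 (empty pcDNA3 vector cells as control) were harvested in Krebs-Ringer-Hepes buffer (KRH), then incubated in KRH with 133 µM IBMX plus test compound, forskolin (10 µM) or vehicle (DMSO) for 1 h at 37 °C. Intracellular cAMP was read. Tested at 10 µM or below. At least three separate experiments, each in triplicate.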
# Sequence of Trace amine-associated receptor 1 (Rattus norvegicus) (Q923Y9 whole entry): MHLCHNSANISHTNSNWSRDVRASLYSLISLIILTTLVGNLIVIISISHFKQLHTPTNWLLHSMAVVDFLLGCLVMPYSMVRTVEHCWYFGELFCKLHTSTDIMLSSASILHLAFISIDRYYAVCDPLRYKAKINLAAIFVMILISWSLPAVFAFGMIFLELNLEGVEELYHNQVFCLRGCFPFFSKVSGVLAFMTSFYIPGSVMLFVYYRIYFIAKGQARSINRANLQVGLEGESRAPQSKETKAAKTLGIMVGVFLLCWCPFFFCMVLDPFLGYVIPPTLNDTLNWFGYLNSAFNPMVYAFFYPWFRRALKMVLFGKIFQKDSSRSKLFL
row,SMILES,Activity
1,CCCCc1oc2ccccc2c1C(=O)c1cc(I)c(OCCN)c(I)c1,Active
2,CCCCc1oc2ccccc2c1C(=O)c1ccc(OCCN)c(I)c1,Active

# Now from value to molecule:
row,Activity,SMILES
1,Active,CCCCc1oc2ccccc2c1C(=O)c1ccc(OCCNCC)cc1
2,Active,CCCCc1oc2ccccc2c1C(=O)c1ccc(OCCN)cc1

# Biological target: Trace amine-associated receptor 1 (Rattus norvegicus, UniProt Q923Y9)
# Sequence (Q923Y9 whole entry): as above
# Experiment: Agonist activity at rat TAAR1 expressed in HEK293 cells assessed as intracellular cAMP level
# Format: functional, cell-based
# Method in brief: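 HEK293 cells stably transfected with rat TAAR1, with empty pcDNA3 vector cells as control, were harvested in Krebs-Ringer-Hepes buffer. They were incubated in the same buffer with 133 µM IBMX plus test compound, 10 µM forskolin or DMSO vehicle for 1 h at 37 °C. Results are mean ± SEM of at least three separate experiments, each run in triplicate.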
row,SMILES,EC50
1,CCCCc1oc2ccccc2c1C(=O)c1cc(I)c(OCCN)c(I)c1,1 µM

# Biological target: Trace amine-associated receptor 1 (Rattus norvegicus) (UniProt Q923Y9)
# Experiment: Antagonist activity at rat TAAR1 expressed in HEK293 cells assessed as intracellular cAMP level at 10 uM after 1 hr
# Format: functional, cell-based
# Method in brief: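 Stably rTAAR1-transfected HEK293 cells were harvested in Krebs-Ringer-Hepes buffer and incubated in it with 133 µM IBMX, 1 h at 37 °C. Test compound at 10 µM was given in competition with the agonist T1AM at 33 nM. Intracellular cAMP was read. At least three separate experiments, each in triplicate.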
row,Activity,SMILES
1,inactive,CCCCc1oc2ccccc2c1C(=O)c1ccc(OCCNCC)c(I)c1
2,inactive,CCCCc1oc2ccccc2c1C(=O)c1ccc(OCCN(CC)CC)cc1
3,inactive,CCCCc1oc2ccccc2c1C(=O)c1ccc(OCCN(CC)CC)c(I)c1
4,inactive,CCCCc1oc2ccccc2c1C(=O)c1cc(I)c(OCCNCC)c(I)c1
